Compound activity (PubChem)
Sampled rows, rich in hits. Any-hit rate of the full collection: about 2.4%.
HTRA1 inh: inhibitors of human serine peptidase HTRA1. AID 504803. 340,000 compounds, 0.5% hits. inhibition, % at 5.96 µM. recombinant HTRA1, FP-rhodamine activity-based probe, fluorescence polarization. Q92743; in the data active = inhibition above about 36%
Target sequence (Q92743 whole entry, looked up): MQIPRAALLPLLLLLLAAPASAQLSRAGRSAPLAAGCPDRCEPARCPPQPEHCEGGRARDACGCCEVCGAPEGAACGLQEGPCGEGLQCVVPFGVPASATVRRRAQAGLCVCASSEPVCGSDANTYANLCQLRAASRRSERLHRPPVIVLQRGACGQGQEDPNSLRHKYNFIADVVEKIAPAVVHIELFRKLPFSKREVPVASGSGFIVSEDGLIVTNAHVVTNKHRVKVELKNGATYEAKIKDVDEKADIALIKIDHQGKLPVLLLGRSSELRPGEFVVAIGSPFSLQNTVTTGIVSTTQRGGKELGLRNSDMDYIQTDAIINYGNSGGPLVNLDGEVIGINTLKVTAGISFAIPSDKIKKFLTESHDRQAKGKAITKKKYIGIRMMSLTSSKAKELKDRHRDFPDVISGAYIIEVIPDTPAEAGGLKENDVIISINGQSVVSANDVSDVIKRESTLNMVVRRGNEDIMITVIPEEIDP
SIAE inh: human SIAE inhibition, primary screen. Q9HAT2. SIAE FP-Rh probe binding, fluorescence polarization. inhibition, % at 9.66 µM. 370,000 compounds, 0.69% hits. AID 1053197;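 active = inhibition above a cutoff: mean of compounds within the control limits plus 3 SD of those, cut at about 17% in these data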
PRMT1 inh: PRMT1 (human) inhibition, primary screen; 370,000 compounds, 1.3% hits; AID 652257; recombinant PRMT1, activity-based probe fluorescence polarization; Q99873; inhibition, % at 2.79 µM;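 active = inhibition above about 21% made by adding two undisclosed values, limit read from the data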
ABHD4 inh: ABHD4 (mouse) inhibition, primary FP screen | Q8VD66 | 370,000 compounds, 0.54% hits | AID 720543 | inhibition, % at 8.92 µM | purified mABHD4, FP-Rh probe fluorescence polarization;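 active = inhibition exceeding the mean over every tested compound plus 3 SD, cut at about 30% in these data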
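Test system: mABHD4 protein | Buffer or medium: HEPES pH 7.0 buffer, 150 mM NaCl, 0.01% Pluronic F-127 | Probe or stimulus: FP-Rh fluorescent activity-based probe, added after compound pre-incubation | Timing: Pre-incubation 45 min, probe exposure 60 min, at 25 °C | Technique: Fluorescence polarization, excitation 525 nm, emission 598 nm, BODIPY TMR filters | Repeats: Single well per compound (singlicate)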
JMJD2C inh: blocks human GASC-1 demethylase activity | Q9H3R0 | GST-JMJD2C(1-420) H3K9me3 demethylation, DELFIA europium | inhibition, % at 2.35 µM | 330,000 compounds, 0.069% hits | AID 2099;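 active = more than half of a compound's replicate wells show inhibition beyond 50%, single wells judged on their own value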;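 note: signal counts dimethyl H3K9 product captured on neutravidin plate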
Each line names hits and unclear results; the compound was inactive in the other large screens.

CCOC(=O)c1c(NC(=O)CSc2ccccc2C(=O)O)sc(C)c1C	none
CC1=C(C#N)C(=O)NC(=O)/C1=C\c1ccc(-c2cc(C)c(C)cc2[N+](=O)[O-])o1	PRMT1 inh 40, ABHD4 inh 41
NC(N)=NCCCS(=O)(=O)Nc1ccc(Nc2c3ccccc3nc3cc([N+](=O)[O-])ccc23)cc1	none (no result: JMJD2C inh)
Cc1cc(N=O)no1	none (no result: HTRA1 inh, JMJD2C inh)
Cc1cc(Nc2ccc(Cl)cc2)nc(NCc2ccccc2)n1	SIAE inh 23
COc1ccc2c(c1)CC(C1(O)C(=O)N(C)c3ccccc31)C2=O (stereo not drawn)	JMJD2C inh 51
C=CC[C@@H]1NN2C(=O)[C@@H](CCCC)[C@@H]3c4ccccc4C=NN3[C@@H]2c2ccccc21	none (no result: HTRA1 inh, JMJD2C inh)
O=C(O)CCC1c2cc3c4cc2OC2Oc5cc6c(cc51)C(CCC(=O)O)c1cc5c7cc1OC(O6)c1cc6cc(c1)Oc1cc(cc(C(=O)O)c1)Oc1cc8cc(c1)C(Oc1cc(c(cc1C5CCC(=O)O)C3CCC(=O)O)OC(O4)c1cc(cc(c1)Oc1cc(cc(C(=O)O)c1)O8)Oc1cc(cc(C(=O)O)c1)Oc1cc(cc2c1)Oc1cc(cc(C(=O)O)c1)O6)O7 (stereo not drawn)	JMJD2C inh 101 (no result: HTRA1 inh, SIAE inh, PRMT1 inh, ABHD4 inh)
O=C(CC(SCc1ccco1)c1ccc(O)cc1)c1cccs1 (stereo not drawn)	PRMT1 inh 22
CCOC(=O)C1=C(O)/C(=C\c2cccs2)N=C1C	none
O=[N+]([O-])c1c(Nc2ccc(O)cc2)cc(Cl)c2nonc12	PRMT1 inh 77
N#C/C(C(=O)Nc1ccc(Cl)cc1)=C(/S)Nc1ccccc1	PRMT1 inh 91
COC(=O)C1=C(C)N(C)C(=O)NC1c1cc2c(cc1[N+](=O)[O-])OCO2 (stereo not drawn)	none
COC(=O)C1=C(C)N(Cc2ccc(C(F)(F)F)cc2)C(=NCc2ccc(OC)cc2)NC1c1ccccc1C(F)(F)F (stereo not drawn)	none (no result: HTRA1 inh, JMJD2C inh)
CCN1CCN(C2=C(NS(=O)(=O)c3ccccc3)C(=O)c3ccccc3C2=O)CC1	none
CCN(CC)C(=O)CSc1nnc([C@@H](NC(=O)OC(C)(C)C)C(C)C)o1	none
NC(N)=N/N=C/c1ccc(OCc2ccccc2)c(OCc2ccccc2)c1	SIAE inh 25
COc1ccccc1N1C(=O)C=C(Sc2nc(C)cc(C)n2)C1=O	PRMT1 inh 24 (no result: HTRA1 inh)
O=C(Cc1cccc2ccccc12)N1CCCc2ccccc21	JMJD2C inh 58
c1ccc(CN2CCN(C3=Nc4cccc5cccc3c45)CC2)cc1	none
COCCn1c(CCC(=O)O)ccc1-c1cccs1	none
CC(C)CNC(=O)C1CSCCS(=O)(=O)N1Cc1ccc(F)cc1 (stereo not drawn)	none (no result: HTRA1 inh, JMJD2C inh)
Cc1cc(=O)oc2c(CN3CCC(C)CC3)c(O)c(Cl)cc12	SIAE inh 26 (no result: JMJD2C inh)
COC(=O)CCC/C=C1/SCC(NC(=O)c2ccccc2)C1=O (stereo not drawn)	PRMT1 inh 26
Cc1ccc(CN2CCN(Cc3c[nH]c4ccccc34)CC2CCO)o1 (stereo not drawn)	none
Fc1ccc(N=C2NN=C(c3cc(F)ccc3F)CS2)cc1	none
CCCCCNC(=O)C(c1ccc(C(F)(F)F)cc1)n1c(=O)c(-c2ccco2)nc2ccccc21 (stereo not drawn)	PRMT1 inh 25 (no result: HTRA1 inh, JMJD2C inh)
CC(C)(C)NC(=O)C[C@H]1C[C@H](C(=O)N2CCCCC2)[C@@]2(CCc3ccccc3)c3[nH]c4cc(-c5ccco5)ccc4c3CCN2C1=O	PRMT1 inh 24 (no result: JMJD2C inh)
COc1ccccc1CCNC(=O)CSc1nc(-c2ccco2)cc(C(F)(F)F)n1	none
C=CCn1c(COc2ccc(C)cc2)nnc1SCC(=O)Nc1cc(Cl)cc(Cl)c1	none (no result: HTRA1 inh, JMJD2C inh)
Cc1ccc(C(=O)c2coc3cc([N+](=O)[O-])c(O)c([N+](=O)[O-])c23)cc1	PRMT1 inh 26
N/C(=N\OC(=O)c1ccc2c(c1)OCO2)c1cccc(Br)c1	none
Cc1ccc(-n2nc(-c3ccco3)cc2C(=O)O)cc1	none
CCCCCNC(=O)C(C1CC1)n1c(=O)c(-c2ccco2)nc2ccccc21 (stereo not drawn)	PRMT1 inh 22 (no result: HTRA1 inh, JMJD2C inh)
Cc1cc(Nc2ccccc2)nc(NCc2ccccc2)n1	none
CCOC(=O)CC[C@@H]1CC[C@]2(CCCN(C(=O)c3ccco3)C2)O1	none (no result: HTRA1 inh, JMJD2C inh)
C=CCNC(=O)/C(=C/c1ccco1)NC(=O)c1ccc(Br)o1	none
COc1ccccc1/C=C/C=N/n1c(-c2ccc(C)cc2)n[nH]c1=S	PRMT1 inh 22
CCOC(=O)C1CCN(C(=O)Nc2ccc3nc(-c4ccco4)c(-c4ccco4)nc3c2)CC1	HTRA1 inh 45 (no result: SIAE inh, PRMT1 inh, ABHD4 inh)
O=C1C(Cl)=C(N2CCOCC2)C(=O)N1c1ccc(Br)cc1	PRMT1 inh 25
N#Cc1c(SCC(=O)Nc2nncs2)sc2c(O)cc(=O)[nH]c12	PRMT1 inh 46
CS(=O)(=O)N1CCC[C@]2(CC[C@@H](CCC#N)O2)C1	none (no result: HTRA1 inh, JMJD2C inh)
Cc1ccc(S(=O)(=O)N/N=C/c2ccccc2O)cc1	none
COc1ccc(NC2CC(=O)N(c3cccc([N+](=O)[O-])c3)C2=O)cc1 (stereo not drawn)	none
O=C(CSc1nc2cc([N+](=O)[O-])ccc2n1-c1ccccc1)NCc1ccc2c(c1)OCO2	PRMT1 inh 24
O=S1(=O)c2c(NCc3ccco3)cccc2Oc2ccccc2CN1Cc1cn(Cc2ccc(C(F)(F)F)cc2)nn1	none (no result: HTRA1 inh, JMJD2C inh)
CSCCCNc1nc(C)nc2c1nnn2Cc1ccccc1	none (no result: HTRA1 inh, JMJD2C inh)
COc1ccccc1CCNC(=O)CCSc1nc(-c2ccco2)cc(C(F)(F)F)n1	PRMT1 inh 23
CCC1(C)Cc2ccccc2/C(=C/C(=O)N2CCCCC2)N1 (stereo not drawn)	PRMT1 inh 22
CCOc1ccc(NC(=O)CN(C)CC(=O)Nc2cc(Cl)ccc2C#N)cc1OCC	JMJD2C inh 60
CCc1nc2ccc(C(=O)NCCc3ccccn3)cn2c1N(C)Cc1nccs1	none (no result: HTRA1 inh, JMJD2C inh)
COc1ccc2cc3[n+](cc2c1O)CCc1cc2c(cc1-3)OCO2	SIAE inh 20, ABHD4 inh 31 (no result: HTRA1 inh, JMJD2C inh)
COc1cc(C)ccc1S(=O)(=O)NC(=O)C1(C)CCN1C(=O)COc1ccc(Cl)cc1 (stereo not drawn)	none (no result: HTRA1 inh, JMJD2C inh)
Cc1ccc2c(c1)sc(C)[n+]2CCCS(=O)(=O)[O-]	PRMT1 inh 62
CCOC(=O)c1c(N2C(=O)CC(Sc3ccccc3C(=O)O)C2=O)sc(C)c1C (stereo not drawn)	PRMT1 inh 49
C/C=C/C=C/C(=O)N1CC2(CC(c3cccc(NC(=O)CCCCC)c3)=NO2)C[C@H]1C(N)=O (stereo partly drawn)	PRMT1 inh 21
CCOc1ccc(CCNC(=O)C2CCCCC2)cc1OCC	none (no result: HTRA1 inh, JMJD2C inh)
C[C@@H]1CN([C@@H](C)CO)C(=O)CCCn2nncc2CO[C@@H]1CN(C)S(=O)(=O)c1ccccc1	none (no result: JMJD2C inh)
O=C1CCN2C=Nc3cccc4ccc1c2c34	PRMT1 inh 124
Cn1cccc1C(=O)N1CCN(S(=O)(=O)c2ccc(F)cc2)CC1	none (no result: HTRA1 inh, JMJD2C inh)
CC(=O)Nc1cccc(-c2ccnc3c2CC(C)(C(=O)Nc2cccc(Oc4ccccc4)c2)O3)c1 (stereo not drawn)	none (no result: HTRA1 inh, JMJD2C inh)
COc1ccc(/C=C2\SC(=S)N(CC(=O)OCC(=O)Nc3ccc(C)cc3Cl)C2=O)cc1	PRMT1 inh 21
O=C(O)Cn1c2c(c3ccccc31)CSc1ccc(Cl)cc1-2	PRMT1 inh 78
